# Assay results: the RNAGym collection of RNA variant scans (doi:10.1126/science.aae0568)
# Variants at the floor of the assay were thinned out.
# B1: tRNA (parent)
# chain: GUUCCGUUGGCGUAAUGGUAACGCGUCUCCCUCCUAAGGAGAAGACUGCGGGUUCGAGUCCCGUACGGAACG
# Variants of: B1
# Test: yeast fitness relative to wild type (ratio to wild type); higher = fitter; tRNA-Arg(CCU), competitive growth, 37 C, YPD
# In short: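 Variants of the tRNA-Arg(CCU) gene were chemically synthesised with a 3% per-site mutation rate across 69 sites and placed at the native genomic locus in Saccharomyces cerevisiae. Six parallel replicates of the pooled strains were competed in YPD at 37°C for 24 hours, and gene amplicons from the start and end populations were read by 100-nucleotide paired-end sequencing. Darwinian fitness relative to wild type was derived from changes in genotype frequencies. Genotypes required ≥ 100 starting reads, and estimates < 0.5 were set to 0.5.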
row,Variant,yeast fitness
1,C22U A65G,0.835
2,C27U G38A C66A,0.645
3,C11A C55G C66A,≤ 0.5
4,G12A G18A C61G A70G,0.682
5,C4A C27G,0.674
6,G18C U64A,0.593
7,U2A A42G A43G G50A,0.541
8,C11U A14U G18A C31U C46G U47A A65C,≤ 0.5
9,C11U C55G,0.594
10,G12C A43G G51C U59C C62G A70U,≤ 0.5
11,G6A C66A A69C,0.565
12,U8C C11U A15C A21G C24G U28A,≤ 0.5
13,G10C C29U A69C,≤ 0.5
14,G6C A21U U26C,≤ 0.5
15,C27U C66G G67C,≤ 0.5
16,U2G G9A U59A,≤ 0.5
17,U3A A21G C33G C34G,≤ 0.5
18,C22G C33U A42U A43G C61A,≤ 0.5
19,G12C A15C U19A C34U C49A,≤ 0.5
20,A42U A43C C49A,≤ 0.5
21,G17C A43C,0.734
22,G6A C22U C33U A36U A43C C60U C61G A70G,≤ 0.5
23,A20C C24U A42U U59C C62U,≤ 0.5
24,A15C G18C A42C,≤ 0.5

row,Variant,yeast fitness
1,U19A C34U A42U,0.543
2,C4A A21G,0.974
3,C4A A15C,0.544
4,U13A A45G G67U,0.629
5,G6A A21U C33U A57U U59C,≤ 0.5
6,U8G U26A G52A U54A C60A,≤ 0.5
7,A14G U28C,0.692
8,G9A A15U G41A,≤ 0.5
9,U3A U13A,1.04
10,A20U C24A A40C G50C C66U,≤ 0.5
11,U13A C30G C31U C33G,≤ 0.5
12,U3A C27A A42G C46G,≤ 0.5
13,C5U C31U G68C,0.653
14,A15G A43G U53G G63A,≤ 0.5
15,U19C A37G G44C G58A A65G,0.63
16,C46A G63U,0.764
17,G6C C11G C22U,0.606
18,U8A G23A C30G A65U,0.55
19,U26G A42C,1.03
20,G6A C24U C61G C66U,0.724
21,G6A C11A G52U,≤ 0.5
22,C5A G56A,1
23,G25A A42U A43C G44A C49A C55G,≤ 0.5
24,U3A A15C C22G U32C G41A,≤ 0.5

row,Variant,yeast fitness
1,A36U G63C,≤ 0.5
2,U7C A37U G39C A43U C55G,≤ 0.5
3,G9A A21U C24U C29U C49U,≤ 0.5
4,U19A A69C,1.08
5,C27U A42U,1.09
6,U7A G10A C33A A36C,≤ 0.5
7,C4A U32C G67A,0.655
8,C34G A69U,0.631
9,U16A C22G A45C,0.607
10,C31G A40U A45U C62A,0.591
11,A42C A43C A65G,1.09
12,C4A A14C U19A A69C,0.53
13,U35A A43C,0.636
14,C24U A40G C46A,0.723
15,C29G G44C,0.755
16,G25A G44A,0.841
17,G6A A15C,0.601
18,A14G U47A,0.776
19,C11U G25A U59G,0.538
20,A14G C30G A57G,≤ 0.5
21,A57G C61G,0.61
22,A21G G39C,0.732
23,U2A C11U U19G C55U,0.571
24,U3A U64G,0.831

row,Variant,yeast fitness
1,G52A C61A A69U,≤ 0.5
2,A43U C60G C62U,0.839
3,U8A U35A G44C A45U,0.64
4,U2G U53A,0.532
5,A15C A21U A70G,≤ 0.5
6,C33A C49A C60A,0.714
7,U3A G17A C22U C46G,≤ 0.5
8,U13C A40G G63A G67A,≤ 0.5
9,G67A G68A,0.85
10,C5G U47C,0.745
11,G6A U13C C31U U32C G67C,≤ 0.5
12,C11A C24U C31U C61U G67A,≤ 0.5
13,A14G C66G,0.761
14,C5U C11A C24G C27G A36U G38C G67C,≤ 0.5
15,C34G A65U,0.581
16,C4U C29U A36U A65U,0.557
17,C29U C30A G38A,≤ 0.5
18,C5G G58A G67C,0.687
19,C11A C30G A45U A57G C60A,≤ 0.5
20,G48A U54C,0.929
21,U7G A43U C61G,≤ 0.5
22,C4G C55U G68C,0.56
23,C5G U13C A21C G68A,≤ 0.5
24,U7C A57U U64C G67C,0.501

row,Variant,yeast fitness
1,U16C A21C G41C A43C C66G A70U,≤ 0.5
2,U26G G48A C61U A70U,0.68
3,C11G A20C C24G G63A C66U,≤ 0.5
4,C5G A21G C22U,0.689
5,C11U C46U,1
6,A20U A42U,0.742
7,G6C C24A A70C,≤ 0.5
8,G17A A40G,0.722
9,U13G A70U,1.11
10,C29G U35C,0.522
11,G6A A15G C46A,0.557
12,U8C A21U C27U G38C C61G,0.553
13,G10A G25C C49G,0.603
14,U35C A45G C49G G56A A65C,≤ 0.5
15,C22G G52A U64C,0.537
16,U16A U19C C33G A43G U54A,≤ 0.5
17,C4U U7G A14U,≤ 0.5
18,A20G C30G,0.593
19,U13C C22U C27U A37C,0.563
20,G17C U32G C34A A40U A43C,≤ 0.5
21,C24U G39A A70C,0.668
22,C33A A36U C66U,≤ 0.5
23,U7A A37C A43C,0.583
24,U3G C46A A57U A69U,≤ 0.5

row,Variant,yeast fitness
1,U7C A37C,0.862
2,G10C C49A C62U,≤ 0.5
3,U3C C29G G38A A43G G50A,≤ 0.5
4,G23C U54A,≤ 0.5
5,C5G C27G U28A C30U G48A G58A C66U,≤ 0.5
6,C4A G39C G51A,≤ 0.5
7,A20C C33U,0.816
8,C5U U8G,0.64
9,C24A G25A U47C G52C,≤ 0.5
10,C11G G23C A37G C49U C61U,≤ 0.5
11,U19C G50A C61U,≤ 0.5
12,U3A A21G A45G A69C,0.726
13,A14U A45C,0.653
14,U26A G68A,0.779
15,U7G C34U,0.588
16,C27G C33G G39A C46U C61U A69U,0.585
17,A45G C60A C62A,0.57
18,C4G C5G A20G A21U C34G C46A C61A,≤ 0.5
19,C4A A65C,0.658
20,A20C C22U C34U U35G,≤ 0.5
21,U8A G58A G67U,0.618
22,C60G,0.664
23,C5A U53C C62U,≤ 0.5
24,C27U A37U,0.626

row,Variant,yeast fitness
1,U32C A43C C55A A57C,≤ 0.5
2,C34A G41A,0.782
3,G51A C62G,0.621
4,C4G C5G C29U G50C U59A,≤ 0.5
5,A15C A20U,0.63
6,A15U A70U,0.836
7,A20G A43U C62U,0.86
8,A20U C24G A45G U53A,≤ 0.5
9,G25C A40C C55U,0.708
10,G12A U53G G58C C61A,≤ 0.5
11,C24A G25A U47C,≤ 0.5
12,C4U C29A G38A A69U,≤ 0.5
13,C5U G67A A69U,≤ 0.5
14,A21U U54C C55G C60A C61G C66G,≤ 0.5
15,C49G U54G A69U,≤ 0.5
16,G10C A14G C62U,≤ 0.5
17,C11U C27U C31U A37G A42U G48C C49U,0.54
18,U16G G23C G48A C61A,0.577
19,A15U A20C G23A G50C,0.577
20,C4A C11G G18C C27G,≤ 0.5
21,C4A C30A A37C G58A A70U,≤ 0.5
22,C55G C60A C66A,≤ 0.5
23,A14C G25C U47A C49U G63C,0.561
